Measurements as given in PMC6265067 (Nature, 2018).

How the values were obtained:
D14-D3-ASK1 = type: binding, O. sativa (ASK1: A. thaliana); settings: for complex formation with D14-D3-ASK1: in the presence of GR24 (100–200 μM)
Procedure, shortened: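 Purified proteins (20–50 μM) were preincubated for 1 h at 4 °C with 100–200 μM GR24, or with acetone as control, in 20 mM HEPES pH 7.0, 150 mM NaCl, 2 mM DTT. Samples were run on Superdex-200 Increase 10/300 at 0.5 mL/min. Fractions of 0.5 ml were analysed by SDS-PAGE with Coomassie staining; repeated at least three times.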

D53-D2 / D14 = experiment: AlphaScreen assay of D53-D2-D14 interaction; type: binding, O. sativa; settings: DMSO control, mean ± s.d. of biological triplicates
Procedure, shortened: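 AlphaScreen proximity read. The GST-tagged partner sits on glutathione donor beads and the His-tagged partner on anti-6xHis acceptor beads (5 μg/ml each). Uses 100–500 nM D14 or D53 and 1 μM ASK1-D3 in 50 mM MES pH 6.5, 150 mM NaCl, 1 mM DTT, 0.1 mg/ml BSA. Excitation 680 nm, emission 520–620 nm. Peptide reactions carry matched DMSO; DMSO-only serves as control.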

D14 / D53-D2 = experiment: GST-pulldown of D14 and D53-D2 in the presence of D3-CTH; type: binding, O. sativa; settings: in the presence of GR24, repeated thrice
Procedure, shortened: (§1)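 GST-tagged bait (~20–40 μg) and His-tagged or untagged prey (~10–25 μg) were incubated with GST beads for 30 min at 4 °C in 40 mM Tris-HCl pH 7, 100 mM NaCl, 2 mM DTT, 0.01% BSA. GR24 was at 20–100 μM with acetone as control. Beads were washed in 250 mM NaCl buffer with 0.01% Tween 20 and eluted with SDS sample buffer or 5 mM glutathione. Read-out: SDS-PAGE with Ponceau or anti-GST/anti-His Western.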

D14 [1] = target: T1, D14 (Oryza sativa subsp. japonica, UniProt Q10QA5); experiment: AlphaScreen competition of D3-CTH peptide with His-D3 for binding GST-D14; parameters: species or system O. sativa; settings: 10 μM GR24 (saturating), dose-dependent, 50 mM MES pH 6.5, 150 mM NaCl, 1 mM DTT, 0.1 mg/ml BSA, mean ± s.d. of biological triplicates
T1 sequence (Q10QA5 52-318): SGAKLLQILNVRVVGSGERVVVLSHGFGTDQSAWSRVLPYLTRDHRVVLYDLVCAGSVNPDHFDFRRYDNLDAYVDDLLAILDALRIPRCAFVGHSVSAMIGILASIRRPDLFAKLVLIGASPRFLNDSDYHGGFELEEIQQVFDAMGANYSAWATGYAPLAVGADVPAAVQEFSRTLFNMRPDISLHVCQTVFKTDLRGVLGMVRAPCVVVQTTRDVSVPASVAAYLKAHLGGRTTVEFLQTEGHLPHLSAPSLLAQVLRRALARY

D14 / D3 = experiment: AlphaScreen assay of GST-D14 / His-D3 interaction in response to GR24; type: binding, O. sativa; settings: increasing GR24, pH 6.5, mean ± s.d. of biological triplicates
Procedure, shortened: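 GST-D14 is held on glutathione donor beads and His-D3 (ASK1-D3 complex, 1 μM) on anti-6xHis acceptor beads, both at 5 μg/ml. D14 at 100–500 nM. Buffer is 50 mM MES, 150 mM NaCl, 1 mM DTT, 0.1 mg/ml BSA. GR24 is titrated. Signal is read at 520–620 nm after 680 nm excitation, averaged over three experiments.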

AtSMXL7-YFP = experiment: SMXL7-YFP level in tobacco epidermal cells; type: cell-based, Arabidopsis thaliana, expressed in Nicotiana benthamiana; settings: co-expressed with D14-CTH-mCherry; 10 μM GR24, 120 min; n=7 nuclei; p = 4.401×10^−2
D14 [2] = target: T1, D14; experiment: Pull-down assay with GST-tagged D53-N, D53-D1 or D53-D2 and His-D14; type: binding, O. sativa; settings: GST-tagged D53 domains, GR24
Procedure, shortened: as §1

D14 [3] = target: T1, D14; experiment: YLG hydrolysis assay; type: biochemical, O. sativa
Procedure, shortened: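 Recombinant rice D14 (residues 52–318, SUMO tag cleaved) at 1–2 μg, with co-expressed ASK1-D3 complex and D53-D2, plus YLG. Buffer is 50 mM MES pH 6.5, 150 mM NaCl, 1 mM DTT under plate seal. Fluorescence (ex 480/em 520 nm) is read every 10 s over 50–60 min and converted to fluorescein concentration via a standard curve before curve fitting. Repeated at least three times.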

D53 = D53 stability in a reconstituted cell-free system; type: biochemical, O. sativa (extract: Arabidopsis seedlings); settings: max2–1 seedling extract; 10 μM GR24; 22 °C

For `CCOC(=O)c1ccccc1-c1c2ccc(=O)cc-2oc2cc(OC3C=C(C)C(=O)O3)ccc12` (stereo not shown) [YLG, Yoshimulactone Green, reference compound], the “complex assembly among D14, D3-ASK1 and D53-D2” value (D14-D3-ASK1; Superdex-200, in the presence of YLG) was “can induce complex assembly among D14, D3-ASK1, and the D53-D2 domain”.

With “D3_693–707: 15aa D3 peptide (ENDLMFTEMRAESWL; UniProt Q5VMP0 693-707, looked up, fragment)” the “promotion of D53-D2-D14 interaction” value (D53-D2 / D14) was “did not stimulate binding”.

In the case of “D3-CTH peptide: 28 amino acids D3-CTH peptide (28aa, D3_693–720), O. sativa (ENDLMFTEMRAESWLRFEVQLNSRQIDD; UniProt Q5VMP0 693-720, looked up, fragment)”, the “promotion of D53-D2-D14 interaction” value (D53-D2 / D14) is reported as “elicited the same effect in a dose-dependent manner”, the “stimulation of D14 and D53-D2 pulling down each other” value (D14 / D53-D2) is reported as “able to stimulate D14 and D53-D2 to pull down each other in the presence of GR24” and the “competition with D3 for binding D14” value (D14 [1]) is reported as “able to compete with D3 for binding D14”.

`CC1=C[C@H](O/C=C2/C(=O)O[C@@H]3c4ccccc4C[C@H]23)OC1=O` [GR24] was tested, and the “D3-D14 interaction” value (D14 / D3) was “GR24-dependent D3-D14 interaction” and the “SMXL7 reduction upon GR24 treatment” value (AtSMXL7-YFP) was 11.8%.

In the case of “D3_708–720: 13aa D3 peptide (RFEVQLNSRQIDD; UniProt Q5VMP0 708-720, looked up, fragment)”, the “promotion of D53-D2-D14 interaction” value (D53-D2 / D14) is reported as “did not stimulate binding”.

B1: D53 D2 domain: D53 D2 domain (D53-D2, 718–1,131) (protein)
chain: NSDLSNYKLLVERLFKVVGRQEEALSAICESIVRCRSTESRRGPNRNDIWLCFHGSDSMAKKRIAVALAELMHGSKDNLIYLDLNLQDWDDSSFRGKTGIDCIVEQLSKKRQSVLFLDNIDRADCLVQDSLSDAIKSGRFQDMRGKVVDINDSIVVLSRSMIQGSKNGLEEGLSFSEEKILATRGHRLKILVEPGRAITSGCPSGKVVVSPRHFLTKIQASLCSGSISKRKLSISDDQEKLQESPSSSKRLHRTSSVPFDLNLPVDEDEPLDADDDSSSHENSYGNTEKSIDALLHSVDGSINFKPFDFDKLADDMLQEFSNILRKNLGSECMLEIDVGAMEQILAAAWKSEEDRKPVPTWLEQVFARSLDELKLKRKHVSSSTLRLVACEDTVPAVKGDGLGVLLPPRIILDC
modifications: left off: GST, end not stated, kept
With B1 the “binding D14” value (D14 [2]) was “solely responsible for binding D14 in a GR24-dependent manner”, the “effect on D3-ASK1-arrested D14 kinetics” value (D14 [3]; D14 + ASK1-D3, D53-D2 at two concentrations) was “little change in the enzymatic kinetics” and the “complex formation with D14-D3-ASK1” value (D14-D3-ASK1; Superdex-200) was “can form a stable complex with D14-D3-ASK1 in the presence of GR24”. For the same molecule, the “requirement for stable association with D14” value (D14-D3-ASK1; Superdex-200, ± ASK1-D3, GR24) was “stably associated with D14 only in the presence of D3 and GR24”.

B2: D53: Full length D53 (O. sativa), expressed as a GST fusion protein (protein)
chain: MPTPVAAARQCLSPAAVPALDAAVASSRRRAHAQTTSLHLISSLLAPPAPPLLRDALARARSAAYSPRVQLKALDLCFAVSLDRLPSVSASSSSSGAADEPPVSNSLMAAIKRSQANQRRNPDTFHFYHQAATAQTPAAVKVELSHLVLAILDDPVVSRVFAEAGFRSGDIKLAILRPAPPMPLLGRLPTRTRPPPLFLCSFAAADDADVPSPAGNLAGAGEENCRRIAEILSRGRNPMLVGVGAASAADDFAAASPYRIIHVDPNTIDRSDLGVAAAMASATSGLIISIGDLKQLVPDEDAEAQEKGRRVVAEVTRVLETHSKVGRVWVMGWSATYETYLAFLSKFPLVDKDWDLQLLPITAVHAAATAGPAAAAAGLMPPATTVAAFSKPAASLMDSFVPFGGFLCDNYEENSLTANSCPQALRCQQCNDKYEQEVATIISASGITAEDHHQGGLPSLLQNGSMMGPNNGFDPVKARDDRMVLNSKILNLRKKWNEYCLRLHQDHQRINRDPYKPFPRYIGVPTDKERSANSSKGSESVGVQKDVIKPCAVSAVHSSSTARPISSPSVTNKRNEDLVLNLQARHSKSDENLQERGMQSQHGTLSNVDNPDDHVSPSSAAPVETDLVLGTPRECSSKGSSSTCSKRVEDSERSVHLVPKKVDDLNLKHPQLSVQPNSCSWSSINVGKTSHSTLHSVASGGFSAFGQWQKRSPLAAQNSDLSNYKLLVERLFKVVGRQEEALSAICESIVRCRSTESRRGPNRNDIWLCFHGSDSMAKKRIAVALAELMHGSKDNLIYLDLNLQDWDDSSFRGKTGIDCIVEQLSKKRQSVLFLDNIDRADCLVQDSLSDAIKSGRFQDMRGKVVDINDSIVVLSRSMIQGSKNGLEEGLSFSEEKILATRGHRLKILVEPGRAITSGCPSGKVVVSPRHFLTKIQASLCSGSISKRKLSISDDQEKLQESPSSSKRLHRTSSVPFDLNLPVDEDEPLDADDDSSSHENSYGNTEKSIDALLHSVDGSINFKPFDFDKLADDMLQEFSNILRKNLGSECMLEIDVGAMEQILAAAWKSEEDRKPVPTWLEQVFARSLDELKLKRKHVSSSTLRLVACEDTVPAVKGDGLGVLLPPRIILDC
modifications: left off: GST, end not stated, kept
For B2, the “effect on D14 inhibited by D3 C-terminal peptide” value (D14 [3]; D14 + D3-CTH, initial reaction and slow linear phase) was “robustly blocked the inhibition of the enzymatic activity of D14 by the D3 C-terminal peptide” and the “complex formation with D14-D3-ASK1” value (D14-D3-ASK1; Superdex-200) was “can form a stable complex with D14-D3-ASK1 in the presence of GR24”.

B3: C-terminally truncated D3 mutant protein: D3ΔCTH (O. sativa, residues 1–693) co-expressed with ASK1 (protein, UniProt Q5VMP0 1-693, looked up, fragment)
chain: MAEEEEVEEGRSSSSAILDLPEPLLLHILSFLTDVRSRHRAALACGRMRAAERATRSELSLRGDPRSPGFLFLSHAFRFPALEHLDLSLVSPWGHPLLSSVPPCGGGGGGAPSASSSSGMNVYHPEAISEQNAFIAARLAGCFPAVTSLAVYCRDPTTLANLTPHWQASLRRVKLVRWHQRPPTLPDGADLEPLLETCAALRELDLSEFYCWTEDVVRALTTHPSATAALTHLDLGLAAATDGFKSSELGPIAASCPNLRKLVAPCLFNPRFSDCVGDDALLSLATSCPRLTVLRLSEPFEAAANIQREEAAITVAGLVAFFAALPALEDFTMDLQHNVLEAAPAMEALARRCPRIKFLTLGSFQGLCKASWLHLDGVAVCGGLESLYMKNCQDLTDASLAAIGRGCRRLAKFGIHGCDLVTSAGIRRLAFTLRPTLKEVTVLHCRLLHTAECLTALSPIRDRIESLEINCVWNTTEQPCSVANGTTTECDPEDDELGEVYESAAKKCRYMEFDDLGSWEMLRSLSLWFSAGQLLSPLISAGLDSCPVLEEISIKVEGDCRTCPRPAPRTIFGLSDLAGFPVLAKMKLDLSEAVGYALTAPTGQMDLSLWERFYLHGIESLQTLYELDYWPPQDKDVHHRSLTLPAVGLIQRCVGLRKLFIHGTTHEHFMTFFLSIPNLRDMQLREDYYPAPE
modifications: co-expressed with ASK1
In the case of B3, the “restoration of D53-degrading activity of max2–1 extracts” value (D53) is reported as “nor restore the D53 degradation activity of the max2–1 extracts” and the “ternary complex with D14 and D53-D2” value (D14-D3-ASK1; sizing column, D14-GR24, D53-D2) is reported as “could neither form a ternary complex with D14 and D53-D2 on a sizing column”.
